Results as given in ChEMBL document CHEMBL3272297, “Lipophilicity and serotonin agonist activity in a series of 4-substituted mescaline analogues” (J Med Chem, 1977).

organism: Ovis aries; experiment: Agonist activity at serotonin receptor in sheep umbilical artery assessed increase of mescaline-induced contraction; type: tissue-based
Method in brief: (§1)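 Serotonin-receptor agonism measured in an isolated sheep umbilical artery preparation from dose-response curves giving ED50 values. The ratio (mescaline ED50 / compound ED50) is calculated from the data within each experimental series, with mescaline run as a time control. Data are reported over n tissues with the standard error of the geometric mean.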

Row | SMILES | ED50
1 | CCCCOc1c(OC)cc(CCN)cc1OC | 1.1 ×10⁻⁶ M
2 | COc1cc(CCN)cc(OC)c1OCc1ccccc1 | 4.6 ×10⁻⁷ M
3 | COc1cc(CCN)cc(OC)c1OC [MESCALINE] | 1.4 ×10⁻⁶ M
4 | CCOc1c(OC)cc(CCN)cc1OC | 6.8 ×10⁻⁷ M
5 | CCCOc1c(OC)cc(CCN)cc1OC | 3.8 ×10⁻⁷ M
6 | COc1cc(CCN)cc(OC)c1Br | 1.85 ×10⁻⁷ M
7 | COc1cc(CCN)cc(OC)c1OC(C)C | 5 ×10⁻⁷ M

organism: Ovis aries; experiment: Potency ratio, ratio of mescaline ED50 to compound ED50 for serotonin receptor in sheep umbilical artery assessed increase of mescaline-induced contraction; type: tissue-based; method in brief: as §1

Row | SMILES | Ratio ED50
8 | CCCCOc1c(OC)cc(CCN)cc1OC | 1.27
9 | COc1cc(CCN)cc(OC)c1OCc1ccccc1 | 3.04
10 | CCOc1c(OC)cc(CCN)cc1OC | 2.06
11 | CCCOc1c(OC)cc(CCN)cc1OC | 3.68
12 | COc1cc(CCN)cc(OC)c1Br | 7.57
13 | COc1cc(CCN)cc(OC)c1OC(C)C | 2.8

tested on: not listed separately; experiment: 1-Octanol-water partition coefficient, log P of the compound at pH 8; type: physicochemical

Row | SMILES | logD
14 | CCCCOc1c(OC)cc(CCN)cc1OC | 2.32
15 | COc1cc(CCN)cc(OC)c1OCc1ccccc1 | 2.4
16 | COc1cc(CCN)cc(OC)c1OC [MESCALINE] | 0.78
17 | CCOc1c(OC)cc(CCN)cc1OC | 1.11
18 | CCCOc1c(OC)cc(CCN)cc1OC | 1.7
19 | COc1cc(CCN)cc(OC)c1Br | 2.03
20 | COc1cc(CCN)cc(OC)c1OC(C)C | 1.52
